The test system of data set [1] is Salmonella typhimurium. As to the kind of experiment: Mutagenicity in Salmonella typhimurium TA1535 by Ames test. Particulars: salmonella enterica subsp. enterica serovar typhimurium. The class given is toxicity, organism-based.
The test system of data set [2] is Rattus norvegicus. As to the kind of experiment: Toxicity in ip dosed rat. Particulars: in vivo. The class given is organism-based.
The nature of data set [3]: Activity at cytochrome P450 in PCN-induced rat liver microsomes treated with (R)-warfarin at 0.15 mmol measured under acidic conditions by LC-UV analysis in presence of cumene hydroperoxide. It counts as ADME. The method, boiled down:
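Liver microsomes from PCN-induced rats (100 mg/kg/day ip in corn oil for 3 days), 200 mL at 2.0 mg protein/mL in TES–MgCl2, pH 7.4, with (R)-warfarin sodium 1.5 × 10^-4 mol. Preincubated 5 min at 37 °C with shaking, started with cumene hydroperoxide 1.6 × 10^-4 mol, given a second equal addition at 10 min, stopped at 30 min on ice. Product isolated by preparative C18 LC.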
On the technique in general: Liver microsomes are vesicles of endoplasmic reticulum, rich in cytochrome P450 enzymes.

A short description of data set [4]: Activity at cytochrome P450 in rat liver microsomes treated with (S)-warfarin measured for 10 mins by LC-UV analysis. It counts as ADME. The method, boiled down:
(§1)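 Male Wistar rat hepatic microsomes, 8.0 mg protein in 4.0 mL 0.01 M TES-0.002 M MgCl2, pH 7.4. Enantiopure warfarin sodium 1.0 mg (3.0 × 10^-6 mol) with an NADPH-generating system (NADP 1.25 μmol, glucose 6-phosphate 62.1 μmol). Preincubated 1.0 min at 37 °C, started with G6P dehydrogenase 5.0 units, stopped after 10 min by filtration. Metabolites separated and quantified by LC against external standards.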

Data set [5] has as its system Rattus norvegicus. As to the kind of experiment: Antagonism of extrinsic coagulation factor-10 synthesis in rat plasma at 100 mg/kg, ip measured after 12 hrs. It counts as functional, organism-based. Details: dose 100 mg/kg. In a few lines:
(§2)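 Six rats per group given 100 mg/kg ip, as sodium salt in saline or as free acid in corn oil. At 12 h, rats were anesthetized and blood drawn from the posterior vena cava into 3.8% trisodium citrate; plasma was taken at 2000g for 10 min. Clotting measured by one-stage fibrometer assay, and individual factors by a published method. Controls received vehicle or racemic warfarin sodium at 10 mg/kg ip.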

Data set [6] concerns Salmonella typhimurium. Nature of the data set: Mutagenicity in Salmonella typhimurium TA1537 by Ames test in presence of liver microsomes. It counts as toxicity, organism-based. Particulars: salmonella enterica subsp. enterica serovar typhimurium.
Data set [7] concerns Salmonella typhimurium. Nature of the data set: Mutagenicity in Salmonella typhimurium TA1535 by Ames test in presence of liver microsomes. Particulars: salmonella enterica subsp. enterica serovar typhimurium. The class given is toxicity, organism-based. (In general: The Ames test detects mutagens through reverse mutation in bacteria.)
For data set [8], the system named is Salmonella typhimurium. Nature of the data set: Mutagenicity in Salmonella typhimurium TA1537 by Ames test. The class given is toxicity, organism-based. Particulars: salmonella enterica subsp. enterica serovar typhimurium.
A short description of data set [9]: Activity at cytochrome P450 in rat liver microsomes treated with (S)-warfarin at 3 umol measured under acidic conditions by LC-UV analysis in presence of NADPH. The class given is ADME. In a few lines:
(§3)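 Male Wistar rat liver microsomes, uninduced or phenobarbital-induced (100 mg/kg/day ip in saline for 3 days, harvested 24 h after the last dose). Per 4.0 mL of 0.01 M TES–0.002 M MgCl2, pH 7.4: (R)- or (S)-warfarin sodium 3.0 × 10^-6 mol, NADP 1.25 µmol, glucose 6-phosphate 62.1 µmol, 8.0 mg protein. Preincubated 1.0 min at 37 °C, started with yeast G6P dehydrogenase (5.0 units), stopped by filtration after 10 min. Products quantified by LC against external standards.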

Data set [10] relates to Rattus norvegicus. As to the kind of experiment: Antagonism of intrinsic coagulation factor-8 synthesis in rat plasma at 100 mg/kg, ip measured after 12 hrs. It counts as functional, organism-based. Details: dose 100 mg/kg. The method, boiled down: as §2
Data set [11] deals with Rattus norvegicus. As to the kind of experiment: Antagonism of intrinsic coagulation factor-9 synthesis in rat plasma at 100 mg/kg, ip measured after 12 hrs. It counts as functional, organism-based. Details: dose 100 mg/kg. In a few lines:
as §2

Data set [12] deals with Salmonella typhimurium. As to the kind of experiment: Mutagenicity in Salmonella typhimurium TA100 by Ames test in presence of liver microsomes. It counts as toxicity, organism-based. Particulars: salmonella enterica subsp. enterica serovar typhimurium.
Data set [13] is described as follows: Activity at cytochrome P450 in phenobarbital-induced rat liver microsomes treated with (S)-warfarin at 3 umol measured under acidic conditions by LC-UV analysis in presence of NADPH. The class given is ADME. In a few lines: as §3
The test system of data set [14] is Rattus norvegicus. As to the kind of experiment: Antagonism of extrinsic coagulation factor-7 synthesis in rat plasma at 100 mg/kg, ip measured after 12 hrs. The class given is functional, organism-based. Details: dose 100 mg/kg. In a few lines:
as §2

In data set [15] the test system is Salmonella typhimurium. As to the kind of experiment: Mutagenicity in Salmonella typhimurium TA98 by Ames test in presence of liver microsomes. It counts as toxicity, organism-based. Particulars: salmonella enterica subsp. enterica serovar typhimurium.
Data set [16] concerns Rattus norvegicus. As to the kind of experiment: Effect on fibrinogen level in rat plasma at 100 mg/kg, ip measured after 24 hrs. It counts as functional, organism-based. Details: dose 100 mg/kg.
Data set [17] has as its system Rattus norvegicus. As to the kind of experiment: Antagonism of extrinsic coagulation factor-2 synthesis in rat plasma at 100 mg/kg, ip measured after 12 hrs. The class given is functional, organism-based. Also on record: dose 100 mg/kg. In a few lines: as §2
Data set [18] relates to Salmonella typhimurium. Nature of the data set: Mutagenicity in Salmonella typhimurium TA100 by Ames test. Particulars: salmonella enterica subsp. enterica serovar typhimurium. It counts as toxicity, organism-based.
In data set [19] the test system is Rattus norvegicus. Nature of the data set: Anticoagulant activity in rat plasma at 100 mg/kg, ip measured after 12 hrs by one-stage clotting assay. It counts as functional, organism-based. Details: dose 100 mg/kg. The method, boiled down:
as §2

Data set [20] relates to Liver microsome. As to the kind of experiment: Drug metabolism in rat liver microsomes by LC-UV analysis. The class given is ADME.
Data set [21] in a line: Activity at cytochrome P450 in rat liver microsomes treated with (R)-warfarin measured for 10 mins by LC-UV analysis. The class given is ADME. In a few lines: as §1
The subject of data set [22] is Salmonella typhimurium. As to the kind of experiment: Mutagenicity in Salmonella typhimurium TA98 by Ames test. It counts as toxicity, organism-based. Particulars: salmonella enterica subsp. enterica serovar typhimurium.

Our source for the Activity, Drug metabolism and inhibition values is ChEMBL document CHEMBL3244411, “A new warfarin metabolite: structure and function” (J Med Chem, 1978).

The structures appear in SMILES notation. Calls of active or inactive are those of the source. The rule behind the calls is not given here.

In the case of `CC(=O)CC(c1ccccc1)c1c(O)c2ccccc2oc1=O` (configuration not stated) [WARFARIN], the Activity entry in data set [1], in data set [2], in [6], in data set [7], in [8] and in data set [12] was “Non-toxic” in each case. Moreover, the Activity entry in [15], in data set [18] and in data set [22] was “Non-toxic” in each case. In addition, the Drug metabolism result in data set [3] is listed as “metabolite_detected”; in [4], “metabolite_detected”; in data set [9], “metabolite_detected”; in data set [13] it was “metabolite_detected”; in [20] it was “metabolite_notdetected”; in [21], “metabolite_detected”. In addition, the inhibition entry in data set [5], in data set [10], in data set [11], in [14] and in data set [17] was “inactive” throughout. Besides, the outcome in data set [16] and in data set [19] was inactive.
